In series [1] the test system is KB 3-1. Nature of the series: Cytotoxicity against human KB-3-1 cells assessed as inhibition of cell proliferation incubated for 72 hrs by MTT assay. The series is classed as functional, cell-based. To be noted: KB 3-1, 72 h. In short, it runs like this:
(§1)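 Cells were seeded (10000/well for A2780, 5000/well for MES-SA/Dx5 and KB-3-1/V1) and left to attach 12 h, then exposed to compound for 72 h. Medium was removed, and MTT (0.83 mg/mL) was added for 1 h at 37 °C. Cells were lysed in DMSO and absorbance read at 540 nm. Signal was corrected for unstained lysate background, normalized to untreated cells, and IC50 taken from a sigmoidal dose-response fit.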

Series [2] deals with MES-SA/Dx5. Nature of the series: Cytotoxicity against human MES-SA/DX5 cells transfected with mCherry fluorescent protein incubated for 72 hrs in presence of efflux pump inhibitor, Tariquidar by fluorescence assay. It counts as functional, cell-based. In a few lines:
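The mCherry-expressing cells (lentiviral) were seeded at 5000 or 2500 per well, attached for 24 h, and exposed 72 h to compounds with Tariquidar coadministered. Live-cell signal was fluorescence at 585 nm excitation and 610 nm emission.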

Series [3] concerns A2780. Kind of series: Cytotoxicity against human A2780 cells assessed as inhibition of cell proliferation incubated for 72 hrs by MTT assay. The series is classed as functional, cell-based. To be noted: A2780, 72 h. In short, it runs like this:
as §1

The nature of series [4]: Cytotoxicity against human A2780adr cells assessed as inhibition of cell proliferation incubated for 72 hrs by MTT assay. The series is classed as functional, cell-based. To be noted: A2780 ADR. In a few lines: as §1
Series [5] deals with MES-SA/Dx5. Kind of series: Cytotoxicity against human MES-SA/DX5 cells transfected with mCherry fluorescent protein assessed as inhibition of cell proliferation incubated for 72 hrs by fluorescent assay. It counts as functional, cell-based. The note with it: Homo sapiens, MES-SA/Dx5, 72 h. In short, it runs like this: (§2)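 MES-SA and MES-SA/Dx5 cells were made to stably express mCherry by lentiviral transduction. Cells were seeded at 5000 (96-well) or 2500 (384-well) per well, allowed to attach 24 h, then treated with compound dilutions for 72 h. Viability was read as fluorescence, excitation 585 nm, emission 610 nm.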

Series [6] in a line: Selectivity ratio of IC50 for human MES-SA cells to IC50 for human MES-SA/DX5 cells incubated for 72 hrs by MTT assay. The series is classed as functional. In short, it runs like this:
(§3)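 The selectivity ratio is the IC50 in P-gp-negative parental cells divided by the IC50 in the P-gp-positive resistant partner.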

Series [7] has as its system MES-SA. Kind of series: Cytotoxicity against human MES-SA cells assessed as inhibition of cell proliferation incubated for 72 hrs by MTT assay. The series is classed as functional, cell-based. In a few lines:
as §1

The test system of series [8] is HFF. Kind of series: Cytotoxicity against human HFF cells by MTT assay.
Series [9] has as its system MES-SA/Dx5. Nature of the series: Cytotoxicity against human MES-SA/DX5 cells incubated for 72 hrs in presence of efflux pump inhibitor, Tariquidar by MTT assay. The series is classed as functional, cell-based. In a few lines: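 Run as the 72 h MTT viability readout (12 h attachment, MTT 0.83 mg/mL for 1 h, DMSO lysis, A540), with the P-gp inhibitor Tariquidar at 1 µM co-present. IC50 came from sigmoidal fits of 2 to 4 independent experiments.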

Series [10] relates to MES-SA. Kind of series: Cytotoxicity against human MES-SA cells transfected with mCherry fluorescent protein assessed as inhibition of cell proliferation incubated for 72 hrs by fluorescent assay. To be noted: Homo sapiens, MES-SA, 72 h. It counts as functional, cell-based. In a few lines:
as §2

The test system of series [11] is MES-SA/Dx5. Kind of series: Cytotoxicity against human MES-SA/DX5 cells assessed as inhibition of cell proliferation incubated for 72 hrs by MTT assay. The note with it: MES-SA/Dx5, 72 h. The series is classed as functional, cell-based. In a few lines: as §1
Series [12] has as its system KB-V1. Nature of the series: Cytotoxicity against human KB-V1 cells assessed as inhibition of cell proliferation incubated for 72 hrs by MTT assay. It counts as functional, cell-based. The note with it: KB-V1, 72 h. In short, it runs like this: as §1
Series [13] concerns MES-SA/Dx5. Nature of the series: Reduction in P-gp expression in human MES-SA/DX5 cells at IC20 concentration incubated for 5 days by calcein-AM staining based flow cytometric analysis. The series is classed as functional, cell-based. To be noted: time 5.0 day. In short, it runs like this: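 MES-SA/Dx5 cells were grown 5 days with compound at IC20 values calculated from viability assays, then recovered in drug-free medium refreshed every fifth day. At 80% confluency, cells were stained with Calcein AM with or without verapamil, with TO-PRO-3 excluding dead cells, and analysed by flow cytometry for the P-gp-negative fraction.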

Series [14] in a line: Selectivity ratio of IC50 for human MES-SA cells transfected with mCherry to IC50 for human MES-SA/DX5 cells transfected with mCherry incubated for 72 hrs by fluorescent assay. It counts as functional.
Series [15] has as its system A2780 ADR. Nature of the series: Cytotoxicity against human A2780adr cells assessed as inhibition of cell proliferation incubated for 72 hrs in presence of efflux pump inhibitor, Tariquidar by MTT assay. The series is classed as functional, cell-based.
Series [16] can be described thus: Selectivity ratio of IC50 for human A2780 cells to IC50 for human A2780adr cells incubated for 72 hrs by MTT assay. The series is classed as functional. In short, it runs like this:
as §3

Activity calls are given as the source filed them. The rule behind the calls is not given here.

Turning to `Cc1ccc(NC(=S)N/N=C2\C(=O)Nc3ccccc32)cc1`, the IC50 in series [1] (read-out: IC50) is 4.44 µM; in series [1] (read-out: pIC50 (converted)), 4.17 µM; in series [3] (read-out: IC50), 9.7 µM; in series [3] (read-out: pIC50 (converted)) it was 9.55 µM; in [4] (read-out: IC50), 8.75 µM; in [4] (read-out: pIC50 (converted)), 8.91 µM. The IC50 in [5] (read-out: IC50) was 3.27 µM; in series [7] (read-out: IC50), 5.33 µM; in series [7] (read-out: pIC50 (converted)) it was 5.13 µM; in [10] (read-out: IC50) it was 11.3 µM; in series [11] (read-out: IC50) it was 3.27 µM; in series [11] (read-out: pIC50 (converted)), 3.31 µM. Besides, the IC50 in series [12] (read-out: IC50) was 4 µM; in [12] (read-out: pIC50 (converted)) it was 3.98 µM. Also, the outcome in [2] was inactive. For the same compound, the figures for the “Ratio IC50” value in series [6] and in series [14] were 1.87 and 3.1, respectively. The Activity result in series [8] is on record as “Toxic”. In series [9], the result was Active. Further, in series [13], the inhibition result is “Active”.
As to `COc1cc(N/N=C(\C)c2ccccn2)ncn1`, the IC50 is 0.36 µM in series [1] (read-out: IC50); 0.355 µM in series [1] (read-out: pIC50 (converted)); 0.14 µM in series [3] (read-out: IC50); 0.132 µM in series [3] (read-out: pIC50 (converted)); 0.027 µM in series [4] (read-out: IC50); 0.0257 µM in series [4] (read-out: pIC50 (converted)). Also, the IC50 in [5] (read-out: IC50) is 0.22 µM; in [5] (read-out: pIC50 (converted)), 0.234 µM; in series [7] (read-out: IC50) it was 0.26 µM; in [10] (read-out: IC50), 0.26 µM; in series [10] (read-out: pIC50 (converted)), 0.339 µM; in [11] (read-out: IC50) it was 0.095 µM. Besides, the IC50 in series [12] (read-out: IC50) and in series [12] (read-out: pIC50 (converted)) was 0.49 µM each time. In addition, the results for the “Ratio IC50” value in [6] and in series [16] were 2.62 and 4.33, respectively. Also, the outcome in [15] and in [9] was Active. Further, the Activity entry in [8] was “Non-Toxic”.
Regarding `CCc1ccc(/C=N/Nc2cc(OC)ncn2)nc1`, the IC50 is 1.23 µM in series [1] (read-out: IC50); 1.23 µM in series [1] (read-out: pIC50 (converted)); 1.3 µM in [3] (read-out: IC50); 1.29 µM in series [3] (read-out: pIC50 (converted)); 0.63 µM in series [4] (read-out: IC50); 0.617 µM in series [4] (read-out: pIC50 (converted)). Moreover, the IC50 is 2.11 µM in series [5] (read-out: IC50); 1.55 µM in [7] (read-out: IC50); 2.33 µM in series [10] (read-out: IC50); 1.11 µM in series [11] (read-out: IC50); 1.57 µM in [12] (read-out: IC50); 1.55 µM in series [12] (read-out: pIC50 (converted)). The entries for the “Ratio IC50” value in [6] and in [16] were 1.41 and 2.03, respectively. The outcome in series [15] and in series [9] was Active.
Consider `C/C(=N\Nc1nc2ccccc2s1)c1ccccc1O`, for which the IC50 is 14.3 µM in series [1] (read-out: IC50); 13.8 µM in series [1] (read-out: pIC50 (converted)); 8.74 µM in [3] (read-out: IC50); 8.32 µM in series [3] (read-out: pIC50 (converted)); 9.77 µM in series [4] (read-out: pIC50 (converted)); 11.6 µM in [5] (read-out: IC50). The IC50 is 8.91 µM in series [5] (read-out: pIC50 (converted)); 12.5 µM in [7] (read-out: IC50); 12.3 µM in series [7] (read-out: pIC50 (converted)); 21.6 µM in series [10] (read-out: IC50); 21.4 µM in series [10] (read-out: pIC50 (converted)); 5.52 µM in series [11] (read-out: IC50). The IC50 is 5.25 µM in [11] (read-out: pIC50 (converted)), 12.1 µM in [12] (read-out: IC50) and 11.5 µM in series [12] (read-out: pIC50 (converted)). For the same compound, the result in [2] and in series [9] was Active. For the same compound, the “Ratio IC50” value worked out at 1.91 in [6] and 1.9 in [14]. Moreover, the Activity entry in [8] is “Toxic”.

Source of the values: ChEMBL document CHEMBL4715714, “Design, synthesis and biological evaluation of thiosemicarbazones, hydrazinobenzothiazoles and arylhydrazones as anticancer agents with a potential to overcome multidrug resistance” (Eur J Med Chem, 2016).
